The source of these data is ChEMBL document CHEMBL1154833, “Curcuminoid analogs with potent activity against Trypanosoma and Leishmania species” (Eur J Med Chem, 2010).

For test [1], the system named is Trypanosoma brucei brucei. Nature of the test: Antitrypanosomal activity against Trypanosoma brucei brucei 427 after 48 hrs by alamar blue assay. The format is functional, organism-based. Particulars: Trypanosoma brucei, 427, 48 h; read-out: EC50. (In general: Resazurin is reduced to fluorescent resorufin, in cell work by metabolically active cells.)
Test [2] relates to Trypanosoma brucei brucei. As to the kind of experiment: Antitrypanosomal activity against diminazene-resistant Trypanosoma brucei brucei deltaTbat1-KO after 48 hrs by alamar blue assay. The format is functional, organism-based.
For test [3], the system named is Trypanosoma brucei brucei. As to the kind of experiment: Antitrypanosomal activity against multidrug-resistant Trypanosoma brucei brucei B48 after 48 hrs by alamar blue assay. It is filed as functional, organism-based. To be noted: B48, 48 h.
The test system of a further test is Trypanosoma evansi. As to the kind of experiment: Antitrypanosomal activity against Trypanosoma evansi ITMAV170475 after 48 hrs by alamar blue assay. The format is functional, organism-based. To be noted: ITMAV170475, 48 h. The method, boiled down: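 Culture-adapted T. evansi ITMAV170475 seeded at 1.5 ×10⁵ trypanosomes/ml in HMI9/20% FBS. Exposed to compound for 48 h, then incubated with Alamar Blue for 24 h, all at 37 °C under CO2. Assay validated against hemocytometer cell counts. EC50 from a variable-slope sigmoid fit.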

A further test has as its system Leishmania major. As to the kind of experiment: Antileishmanial activity against Leishmania major Friedlin promastigotes after 48 hrs by alamar blue assay. The format is functional, organism-based. To be noted: Leishmania major, Friedlin, 48 h; read-out: EC50. The method, boiled down:
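L. major Friedlin promastigotes grown in HOMEM with 10% FBS at 25 °C. Alamar Blue fluorescence assay in 96-well plates. 3–6 independent experiments unless noted.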

In the next test the test system is Leishmania mexicana. Nature of the test: Antileishmanial activity against Leishmania mexicana MNYC/BZ/62/M379 amastigotes after 48 hrs by alamar blue assay. The format is functional, organism-based. Particulars: Leishmania mexicana, MNYC/BZ/62/M379, 48 h; read-out: EC50. A digest of the protocol:
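Axenic L. mexicana MNYC/BZ/62/M379 amastigotes kept at 33 °C under CO2 in Schneider's Drosophila medium with 20% FBS and 0.3% gentamycin. Alamar Blue fluorescence read-out.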

Another test concerns HEK293. As to the kind of experiment: Cytotoxicity against HEK293 cells after 16 hrs by alamar blue assay. The format is cell-based, Homo sapiens. Particulars: Homo sapiens, HEK293, 16 h; read-out: EC50. The method, boiled down: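 HEK293T cells grown in DMEM-based medium with 10% newborn bovine serum at 37 °C, 5% CO2. Doubling dilutions of compound added for 16 h, then resazurin added. Fluorescence read at emission 590 nm after a further 24 h.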

In test [4] the test system is Trypanosoma brucei brucei. As to the kind of experiment: Selectivity ratio of EC50 for Trypanosoma brucei brucei B48 to EC50 for Trypanosoma brucei brucei 427. It is filed as functional. The method, boiled down:
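T. b. brucei bloodstream forms (strain 427, its ΔTbAT1 clone, and the pentamidine-adapted B48 line derived from it) cultured in HMI9 with 10% FBS at 37 °C under CO2. EC50 for each line from the Alamar Blue fluorescence assay with sigmoid fitting, and the ratio taken between lines.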

A value given as a limit tells only on which side of the number the result lay.

In general, EC50 refers to the concentration needed to bring the measured effect to its halfway point.

Regarding `N=C(N)c1ccc(/N=N/Nc2ccc(C(=N)N)cc2)cc1` [DIMINAZENE], the EC50 was determined as 0.12 µM in test [1], 2.4 µM in test [2], 1 µM in test [3] and 0.018 µM in the test with Trypanosoma evansi.

On to `COc1cc(/C=C/C(=O)/C=C/CCc2ccc(O)c(OC)c2)ccc1O`, for which the EC50 in test [1] came out at 0.22 µM; in test [2], 0.22 µM; in test [3] it was 0.1 µM; in the test with Leishmania major, 2.7 µM; with Leishmania mexicana it was 4.6 µM; with HEK293 it was 8.1 µM. The EC50 with Trypanosoma evansi was determined as 0.21 µM.

Regarding `COc1cc(/C=C/C=C/C(=O)/C=C/c2ccc(O)c(OC)c2)ccc1O`, the EC50 in test [1] was 1.1 µM; in test [2] it was 1.4 µM; in test [3] it was 0.58 µM; in the test on Leishmania major, 7.4 µM; in the test on Leishmania mexicana, 4.8 µM; in the test with HEK293, 22 µM.

On to `C=CCOc1ccc(/C=C/C(=O)CC(=O)/C=C/c2ccc(OCC=C)c(OC)c2)cc1OC`, for which the EC50 in test [1] is 1.6 µM; in test [2] it was 1.9 µM; in test [3] it was 5.8 µM; in the test with Leishmania major, 25 µM; with Leishmania mexicana, > 100 µM; in the test with HEK293 it was > 500 µM. This compound yielded an EC50 in the test with Trypanosoma evansi of 5.6 µM. Besides, in test [4], the “Ratio EC50” value was found to be 3.6.

On to `COc1cc(/C=C/C(=O)CC(=O)/C=C/c2ccc(OCC=C(C)C)c(OC)c2)ccc1O`, for which the concentration for a half-maximal effect (EC50) is 1.4 µM in test [1]; 1.7 µM in test [2]; 2 µM in test [3]; 7.6 µM in the test on Leishmania major; 21 µM in the test with Leishmania mexicana; > 500 µM in the test with HEK293.

As to `O=C(CCc1ccc(O)c(O)c1)CC(=O)CCc1ccc(O)c(O)c1` [DIDEMETHYLTETRAHYDROCURCUMIN], the EC50 is 1.9 µM in test [1]; 1.5 µM in test [2]; 1.7 µM in test [3]; > 100 µM with Leishmania major; 53 µM in the test with Leishmania mexicana; 150 µM in the test on HEK293.

For the compound `COc1cc(/C=C/C(=O)CC(=O)/C=C/c2ccc(OC(=O)c3ccccc3)c(OC)c2)ccc1O`, the EC50 in test [1] stood at 3.1 µM; in test [2], 3.8 µM; in test [3], 2.1 µM; in the test with Leishmania major it was 9.3 µM; with Leishmania mexicana it was 76 µM; in the test on HEK293 it was 94 µM. Moreover, the response with Trypanosoma evansi was half-maximal at 1.5 µM (EC50).

`COc1cc(/C=C/C(=O)CC(=O)/C=C/c2cc(OC)c(O)c([N+](=O)[O-])c2)ccc1O`: the EC50 in test [1] amounted to 15 µM; in test [2] it was 18 µM; in test [3] it was 25 µM; in the test on Leishmania major, 28 µM; in the test with Leishmania mexicana, 14 µM; in the test on HEK293, 82 µM.

On to `COc1cc(CCCCC(=O)CCc2ccc(O)c(OC)c2)ccc1O`, for which the EC50 in test [1] is 32 µM; in test [2], 28 µM; in test [3], 27 µM; with Leishmania major, 37 µM; with Leishmania mexicana, > 50 µM; in the test with HEK293 it was 140 µM.

For the compound `COc1cc(/C=C/C(=O)CC(=O)/C=C/c2ccc(OCCO)cc2)ccc1O`, the EC50 in test [1] is 0.7 µM; in test [2], 0.85 µM; in test [3] it was 1.1 µM; with Leishmania major it was 9.7 µM; with Leishmania mexicana, 32 µM; in the test with HEK293, 46 µM.

Consider `O=C(/C=C/c1ccc(O)cc1)CC(=O)/C=C/c1ccc(O)cc1` [BISDEMETHOXYCURCUMIN], for which the EC50 in test [1] was 7.7 µM; in test [2], 9.5 µM; in test [3] it was 4.5 µM; in the test with Leishmania major, 72 µM; in the test with Leishmania mexicana, 63 µM; in the test with HEK293, 200 µM.

As to `COc1cc(CCC(=O)CC(=O)CCc2ccc(O)c(O)c2)ccc1O`, the EC50 in test [1] stood at 0.5 µM; in test [2], 0.52 µM; in test [3], 0.43 µM; in the test on Leishmania major it was 11 µM; in the test on Leishmania mexicana it was 16 µM; in the test with HEK293, 130 µM.

For the compound `COc1cc(/C=C/C(=O)CC(=O)/C=C/c2ccc(OCC=C(C)C)cc2)ccc1OCC=C(C)C`, the EC50 in test [1] is 1.9 µM; in test [2] it was 2.9 µM; in test [3], 3.1 µM; in the test with Leishmania major it was 48 µM; in the test with Leishmania mexicana, 27 µM; in the test with HEK293 it was > 500 µM.

As to `COc1cc(CCC(=O)CC(=O)CCc2ccc(O)c(OC)c2)ccc1O` [TETRAHYDROCURCUMIN], the EC50 in test [1] stood at 21 µM; in test [2], 37 µM; in test [3], 12 µM; with Leishmania major, 90 µM; in the test with Leishmania mexicana, 43 µM; in the test on HEK293 it was 120 µM.

With `COc1cc(/C=C/C(=O)CC(=O)/C=C/c2ccc(OCCO)c(OC)c2)ccc1OCCO`, the EC50 in test [1] was 1.8 µM; in test [2], 2.3 µM; in test [3] it was 1.6 µM; with Leishmania major it was 33 µM; in the test on Leishmania mexicana, 37 µM; in the test with HEK293, 20 µM.

With `COc1cc(/C=C/C(=O)CC(=O)/C=C/c2ccc(OC(C)=O)cc2)ccc1OC(C)=O`, the EC50 in test [1] was 1.5 µM; in test [2], 2 µM; in test [3], 0.92 µM; in the test on Leishmania major it was > 100 µM; with Leishmania mexicana, 43 µM; with HEK293 it was 49 µM.

With `C=CCOc1ccc(/C=C/C(=O)CC(=O)/C=C/c2ccc(O)c(OC)c2)cc1OC`, the EC50 is 2.4 µM in test [1]; 2.2 µM in test [2]; 12 µM in test [3]; 5.7 µM with Leishmania major; 12 µM in the test with Leishmania mexicana; 270 µM in the test on HEK293. This compound also gave an EC50 in the test on Trypanosoma evansi of 1.6 µM. The “Ratio EC50” value in test [4] came to 5.

On to `O=C(/C=C/c1ccc(O)c(O)c1)CC(=O)/C=C/c1ccc(O)c(O)c1`, for which the EC50 stood at 1.8 µM in test [1]; 2.5 µM in test [2]; 3.4 µM in test [3]; 26 µM in the test on Leishmania major; 12 µM in the test with Leishmania mexicana; 39 µM with HEK293.

On to `COc1ccc(/C=C/C(=O)CC(=O)/C=C/c2ccc(O)cc2)cc1`, for which the EC50 is 8.9 µM in test [1]; 8.8 µM in test [2]; 2.9 µM in test [3]; 87 µM with Leishmania major; 32 µM in the test with Leishmania mexicana; 400 µM with HEK293.

Regarding `COc1ccc(/C=C/C(=O)CC(=O)/C=C/c2ccc(O)c(OC)c2)cc1`, the EC50 is 1.7 µM in test [1]; 2 µM in test [2]; 2.1 µM in test [3]; 23 µM in the test on Leishmania major; 38 µM with Leishmania mexicana; 79 µM in the test with HEK293.

Take `COc1cc(/C=C/C(=O)CC(=O)/C=C/c2ccc(OC(=O)c3ccccc3)cc2)ccc1O`: the EC50 in test [1] was 3.7 µM; in test [2] it was 7.8 µM; in test [3], 7.8 µM; in the test with Leishmania major it was 20 µM; in the test with Leishmania mexicana it was > 100 µM; in the test on HEK293, > 500 µM. For the same compound, in the test on Trypanosoma evansi, the EC50 was determined as 2.9 µM.

For `COc1cc(/C=C/C(=O)CC(=O)/C=C/c2ccc(OC(C)=O)c(OC)c2)ccc1OC(C)=O`, the EC50 in test [1] was determined as 1.6 µM; in test [2], 2.2 µM; in test [3] it was 1.2 µM; in the test with Leishmania major, 73 µM; in the test on Leishmania mexicana, 34 µM; with HEK293, 80 µM.

On to `CCCCCOc1ccc(CC/C=C/C(=O)CCc2ccc(OCCCCC)c(OC)c2)cc1OC`, for which the EC50 in test [1] was 1.1 µM; in test [2], 1.2 µM; in test [3], 1.8 µM; with Leishmania major, 6.6 µM; in the test with Leishmania mexicana it was 53 µM; in the test with HEK293, 43 µM.

On to `O=C(CCc1ccc(O)cc1)CC(=O)CCc1ccc(O)cc1` [LETESTUIANIN C], for which the EC50 in test [1] came to 2.5 µM; in test [2], 4 µM; in test [3], 5.1 µM; in the test with Leishmania major, 80 µM; in the test with Leishmania mexicana, 64 µM; with HEK293 it was 350 µM.

Consider `COc1cc(/C=C/C(O)=C/C(=O)/C=C/c2ccc(O)cc2)ccc1O` [DEMETHOXYCURCUMIN], for which the EC50 in test [1] is 4.6 µM; in test [2], 5.9 µM; in test [3], 2.2 µM; in the test on Leishmania major, 37 µM; in the test with Leishmania mexicana, 37 µM; in the test with HEK293 it was 40 µM.

Turning to `COc1ccc(/C=C/C(=O)CC(=O)/C=C/c2ccc(OC)c(OC)c2)cc1`, the EC50 in test [1] was 1.6 µM; in test [2], 1.9 µM; in test [3], 1.9 µM; in the test with Leishmania major, 23 µM; with Leishmania mexicana, 61 µM; in the test with HEK293, 690 µM.

As for `COc1cc(/C=C/C=C/C(=O)CCc2ccc(O)c(OC)c2)ccc1O`, the EC50 in test [1] turned out to be 4.1 µM; in test [2], 9.7 µM; in test [3], 2.2 µM; with Leishmania major, 30 µM; in the test on Leishmania mexicana it was 22 µM; in the test with HEK293, 76 µM.
